In brackets after ≈: the same amount, converted by molar mass. Activity calls are given as the source filed them. No rule for the calls is given here. Residues, ends and D or L forms follow the SMILES beside them. *: point of attachment. Boc = CC(C)(C)OC(=O)*; NHBn = c1ccc(CN*)cc1
What was measured:
LLC-PK1 = assay: Cytotoxicity against pig LLC-PK1 cells assessed as cell viability after 48 hrs by neutral red uptake assay; format: cell-based, Sus scrofa; details: llc-pk1, 48 h
In short: (§1)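 Neutral red uptake assay on human cancer lines (SK-MEL, KB, BT-549, SK-OV-3) and noncancerous mammalian cells (VERO, LLC-PK1). Highest tested concentration was 10 µg/mL.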

Vero = assay: Cytotoxicity against african green monkey Vero cells assessed as cell viability after 48 hrs by neutral red uptake assay; format: cell-based; details: chlorocebus sabaeus; in short: as §1
SK-OV-3 = assay: Cytotoxicity against human SKOV3 cells assessed as cell viability after 48 hrs by neutral red uptake assay; format: cell-based; details: sk-ov-3, 48 h; in short: as §1
KB = assay: Cytotoxicity against human KB cells assessed as cell viability after 48 hrs by neutral red uptake assay; format: cell-based; in short: as §1
BT-549 = assay: Cytotoxicity against human BT549 cells assessed as cell viability after 48 hrs by neutral red uptake assay; format: cell-based; details: bt-549, 48 h; in short: as §1
SK-MEL = assay: Cytotoxicity against human SK-MEL cells assessed as cell viability after 48 hrs by neutral red uptake assay; format: cell-based; in short: as §1
Escherichia coli = assay: Antibacterial activity against Escherichia coli ATCC 35218 assessed as growth inhibition after 16-20 hrs by CLSI method; format: functional, organism-based
Aspergillus fumigatus = assay: Antifungal activity against Aspergillus fumigatus assessed as growth inhibition; format: functional, organism-based
Pichia kudriavzevii = assay: Antifungal activity against Candida krusei assessed as growth inhibition; format: functional, organism-based
Nakaseomyces glabratus = assay: Antifungal activity against Candida glabrata assessed as growth inhibition; format: functional, organism-based
Candida albicans = assay: Antifungal activity against Candida albicans assessed as growth inhibition; format: functional, organism-based
Cryptococcus neoformans = assay: Antifungal activity against Cryptococcus neoformans ATCC 90113 assessed as growth inhibition after 70-74 hrs by CLSI method; format: functional, organism-based
[1] = Cryptococcus neoformans, ATCC 90113, read-out: IC50
[2] = Cryptococcus neoformans, ATCC 90113

Row | Structure (SMILES) | MIC (Cryptococcus neoformans) | MIC (Cryptococcus neoformans; [2]) | Activity (LLC-PK1) | Activity (Vero) | Activity (SK-OV-3) | Activity (KB) | Activity (BT-549) | Activity (SK-MEL) | growth inhibition (GI) (Escherichia coli) | growth inhibition (GI) (Aspergillus fumigatus) | growth inhibition (GI) (Pichia kudriavzevii) | growth inhibition (GI) (Nakaseomyces glabratus) | growth inhibition (GI) (Candida albicans) | MFC (Cryptococcus neoformans) | IC50 (Cryptococcus neoformans; [1]) | IC50 (Cryptococcus neoformans) | MFC (Cryptococcus neoformans; [2])
1 | CC(C)(C)OC(=O)N[C@@H](Cc1c[nH]c2ccccc12)C(=O)N[C@@H](Cc1c[nH]c(-c2ccccc2)n1)C(=O)NCc1ccccc1 | inactive |  | > 10 µg/mL | > 10 µg/mL | > 10 µg/mL | > 10 µg/mL | > 10 µg/mL | > 10 µg/mL | inactive | inactive | inactive | inactive | inactive | inactive |  | Not Active | 
2 | COC(=O)[C@H](Cc1c[nH]cn1)NC(=O)[C@H](Cc1c[nH]c2ccccc12)NC(=O)OC(C)(C)C (Boc-Trp-His-OMe) | inactive |  | > 10 µg/mL | > 10 µg/mL | > 10 µg/mL | > 10 µg/mL | > 10 µg/mL | > 10 µg/mL | inactive | inactive | inactive | inactive | inactive | inactive |  | Not Active | 
3 | COc1ccc(-c2nc(C[C@H](NC(=O)[C@H](Cc3c[nH]c4ccccc34)NC(=O)OC(C)(C)C)C(=O)NCc3ccccc3)c[nH]2)cc1 | inactive |  | > 10 µg/mL | > 10 µg/mL | > 10 µg/mL | > 10 µg/mL | > 10 µg/mL | > 10 µg/mL | inactive | inactive | inactive | inactive | inactive | inactive |  | Not Active | 
4 | COC(=O)[C@H](Cc1c[nH]c(-c2ccc(C)cc2)n1)NC(=O)[C@H](Cc1c[nH]c2ccccc12)NC(=O)OC(C)(C)C | inactive |  | > 10 µg/mL | > 10 µg/mL | > 10 µg/mL | > 10 µg/mL | > 10 µg/mL | > 10 µg/mL | inactive | inactive | inactive | inactive | inactive | inactive |  | Not Active | 
5 | N[C@@H](Cc1c[nH]c2ccccc12)C(=O)N[C@@H](Cc1c[nH]c(-c2cccc3ccccc23)n1)C(=O)NCc1ccccc1 | inactive |  | > 10 µg/mL | > 10 µg/mL | > 10 µg/mL | > 10 µg/mL | > 10 µg/mL | > 10 µg/mL | inactive | inactive | inactive | inactive | inactive | inactive |  | Not Active | 
6 | CC(C)(C)OC(=O)N[C@@H](Cc1c[nH]c2ccccc12)C(=O)N[C@@H](Cc1c[nH]cn1)C(=O)NCc1ccccc1 (Boc-Trp-His-NHBn) | inactive |  | > 10 µg/mL | > 10 µg/mL | > 10 µg/mL | > 10 µg/mL | > 10 µg/mL | > 10 µg/mL | inactive | inactive | inactive | inactive | inactive | inactive |  | Not Active | 
7 | COC(=O)[C@H](Cc1c[nH]cn1)NC(=O)[C@@H](N)Cc1c[nH]c2ccccc12 (H-Trp-His-OMe) | inactive |  | > 10 µg/mL | > 10 µg/mL | > 10 µg/mL | > 10 µg/mL | > 10 µg/mL | > 10 µg/mL | inactive | inactive | inactive | inactive | inactive | inactive |  | Not Active | 
8 | C[C@@H]1[C@H](O)[C@@H](C)/C=C/C=C/C=C/C=C/C=C/C=C/C=C/[C@H](O[C@@H]2O[C@H](C)[C@@H](O)[C@H](N)[C@@H]2O)C[C@@H]2O[C@](O)(C[C@@H](O)C[C@@H](O)[C@H](O)CC[C@@H](O)C[C@@H](O)CC(=O)O[C@H]1C)C[C@H](O)[C@H]2C(=O)O [AMPHOTERICIN B] |  | 1.25 µg/mL (≈ 1.35 µM) |  |  |  |  |  |  |  |  |  |  |  |  | 0.69 µg/mL (≈ 0.747 µM) |  | 1.25 µg/mL (≈ 1.35 µM)

Second part, led by results:

Row | MIC (Cryptococcus neoformans) | MIC (Cryptococcus neoformans; [2]) | Structure (SMILES) | Activity (LLC-PK1) | Activity (Vero) | Activity (SK-OV-3) | Activity (KB) | Activity (BT-549) | Activity (SK-MEL) | growth inhibition (GI) (Escherichia coli) | growth inhibition (GI) (Aspergillus fumigatus) | growth inhibition (GI) (Pichia kudriavzevii) | growth inhibition (GI) (Nakaseomyces glabratus) | growth inhibition (GI) (Candida albicans) | MFC (Cryptococcus neoformans) | IC50 (Cryptococcus neoformans; [1]) | IC50 (Cryptococcus neoformans) | MFC (Cryptococcus neoformans; [2])
9 | inactive |  | COC(=O)[C@H](CCCNC(=N)N)NC(=O)[C@H](Cc1c[nH]c(-c2ccccc2)n1)NC(=O)OC(C)(C)C | > 10 µg/mL | > 10 µg/mL | > 10 µg/mL | > 10 µg/mL | > 10 µg/mL | > 10 µg/mL | inactive | inactive | inactive | inactive | inactive | inactive | 16.6 µg/mL (≈ 33.1 µM) |  | 
10 |  | 10 µg/mL (≈ 18.6 µM) | COc1ccc(-c2nc(C[C@H](NC(=O)[C@@H](N)Cc3c[nH]c4ccccc34)C(=O)NCc3ccccc3)c[nH]2)cc1 | > 10 µg/mL | > 10 µg/mL | > 10 µg/mL | > 10 µg/mL | > 10 µg/mL | > 10 µg/mL | inactive | inactive | inactive | inactive | inactive | inactive | 10.8 µg/mL (≈ 20.2 µM) |  | 
11 | inactive |  | COC(=O)[C@H](CCCNC(=N)N)NC(=O)[C@@H](N)Cc1c[nH]cn1 (H-His-Arg-OMe) | > 10 µg/mL | > 10 µg/mL | > 10 µg/mL | > 10 µg/mL | > 10 µg/mL | > 10 µg/mL | inactive | inactive | inactive | inactive | inactive | inactive |  | Not Active | 
12 | inactive |  | COC(=O)[C@H](Cc1c[nH]c(-c2ccc(C)cc2)n1)NC(=O)[C@@H](N)Cc1c[nH]c2ccccc12 | > 10 µg/mL | > 10 µg/mL | > 10 µg/mL | > 10 µg/mL | > 10 µg/mL | > 10 µg/mL | inactive | inactive | inactive | inactive | inactive | inactive | 11.9 µg/mL (≈ 26.7 µM) |  | 
13 | inactive |  | COC(=O)[C@H](Cc1c[nH]c(-c2cccc3ccccc23)n1)NC(=O)[C@@H](N)Cc1c[nH]c2ccccc12 | > 10 µg/mL | > 10 µg/mL | > 10 µg/mL | > 10 µg/mL | > 10 µg/mL | > 10 µg/mL | inactive | inactive | inactive | inactive | inactive | inactive | 17.3 µg/mL (≈ 35.9 µM) |  | 
14 | inactive |  | COC(=O)[C@H](CCCNC(=N)N)NC(=O)[C@@H](N)Cc1c[nH]c(-c2ccc(OC)cc2)n1 | > 10 µg/mL | > 10 µg/mL | > 10 µg/mL | > 10 µg/mL | > 10 µg/mL | > 10 µg/mL | inactive | inactive | inactive | inactive | inactive | inactive |  | Not Active | 
15 | inactive |  | COC(=O)[C@H](CCCNC(=N)N)NC(=O)[C@H](Cc1c[nH]cn1)NC(=O)OC(C)(C)C (Boc-His-Arg-OMe) | > 10 µg/mL | > 10 µg/mL | > 10 µg/mL | > 10 µg/mL | > 10 µg/mL | > 10 µg/mL | inactive | inactive | inactive | inactive | inactive | inactive |  | Not Active | 
